Screens as filed in PubChem BioAssay.
Yeast life ext – compounds extending yeast replicative lifespan, primary screen, S. cerevisiae, OD615; S. cerevisiae growth with nicotinamide; deaD strain in restrictive glucose medium; hit rate 0.68% among 130,000; AID 775, 2007; inhibition of the nicotinamide effect, % at 10 µM;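 active = inhibition above a set limit, placed 3 SD over the median of all compounds, cut at about 26% in these data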;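 also: 0% = nicotinamide-treated wells and 100% = cells grown without nicotinamide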
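Buffer or medium: CSMM-D glucose medium, restrictive; test system: modified budding yeast, DeaD strain; compound: single dose 10 µM compound, 0.25% DMSO; schedule: culture preincubation 4 h, compound exposure 48 h, both 30 °C; detection: optical density (absorbance) at 615 nm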
BB579 growth dn – growth inhibitors of yeast BB579 in restrictive medium, primary screen, yeast lifespan-shortening project, S. cerevisiae. OD615, 48 h. inhibition, % at 10 µM. hit rate 0.51% among 140,000. AID 804, 2007;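 active = inhibition above a set limit, 3 SD over the mean compound inhibition, cut at about 44% in these data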
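System: DeaD yeast strain BB579; buffer or medium: CSMM-D dextrose restrictive medium; technique: OD at 615 nm; schedule: 4 h cell preincubation, 48 h compound exposure, 30 °C humidified; doses: single 10 µM dose; controls: amphotericin B 10 µg/mL, positive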
SDO1 yeast rescue – growth rescue of sdo1-depleted yeast, primary screen, S. cerevisiae, bone marrow failure model; AID 817, 2007; hit rate 0.21% among 140,000; S. cerevisiae sdo1-depleted JHY4D growth rescue, OD600 30 h; active compounds read high; pdr5 snq2 efflux-pump mutant strain; z-score at 10 µM;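 active = z-score above 3 at both the 24 hr and the 30 hr optical density reads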;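 also: z-score against mean and SD of all compound wells on the same plate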
RAM inhibit – inhibitors of the yeast RAM network, primary screen, dse1pr::URA3 reporter, 5-FOA selection; S. cerevisiae dse1pr::URA3 reporter, 5-FOA growth OD615, 2 d; analog-sensitive cbk1-as2 kinase mutant strain; hit rate 1.8% among 190,000; inhibition, % at 50 µM;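 active = inhibition above a set limit, 3 SD over mean compound inhibition, cut at about 8.4% in these data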;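 also: 0% = DMSO-only wells with no growth and 100% = 10 µM 1-NA-PP1 full growth; inhibition rescues growth on 5-FOA so higher OD means more RAM inhibition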
Numbers without * were called inactive. Compounds with a hit are over-represented: about 2.7% of the library has one in this group of screens.

Results for COc1ccc(NC(=O)COC(=O)C2CCC(C(C)(C)C)CC2)c([N+](=O)[O-])c1 (stereo not drawn) ?
Yeast life ext: 2.2; BB579 growth dn: -9.8; SDO1 yeast rescue: -0.02; RAM inhibit: 10.8*

What do the screens show for `CCCCCCNC(=O)c1c(O)c2ccccc2[nH]c1=O`?
Yeast life ext: 36.1*; BB579 growth dn: -71.2; SDO1 yeast rescue: -1.18; RAM inhibit: 5.3

How did CNC(=O)c1ccc(OCc2ccccc2)c(OC)c1 do in these assays?
Yeast life ext: -9.1; BB579 growth dn: -3.3; SDO1 yeast rescue: 0.22; RAM inhibit: 0.6

Results for O=C(c1ccccc1)N1CCN(S(=O)(=O)c2cccc(NS(=O)(=O)c3ccccc3)c2)CC1 ?
RAM inhibit: 3.6

What do the screens show for `CCN(Cc1ccccc1)C(c1cccs1)c1nnnn1C1CCCCC1` (stereo not drawn)?
Yeast life ext: -1.3; BB579 growth dn: -11.2; SDO1 yeast rescue: -0.56; RAM inhibit: 9.3*

Results for Cc1cc(=O)n(-c2ccc(C(=O)O)cc2)[nH]1 ?
RAM inhibit: 0.4

Results for Cc1c(C(=O)OCCOc2ccc(Br)cc2)sc(=S)n1C ?
RAM inhibit: 10.7*

What do the screens show for `CC1(C)Cc2c(c(N3CCOCC3)nc3sc4c(NCc5ccccc5)nnnc4c23)CS1`?
Yeast life ext: -6.8; BB579 growth dn: -61.7; SDO1 yeast rescue: -0.38; RAM inhibit: 8.7*

How did COc1cc(NC(=O)COc2ccc(Cl)cc2)ccc1-c1cc2ccccc2oc1=O do in these assays?
Yeast life ext: -3.2; BB579 growth dn: -29.4; SDO1 yeast rescue: -0.96; RAM inhibit: 1.0

What do the screens show for `COCCCN(CC(=O)Nc1ccc(N2CCOCC2)cc1)S(=O)(=O)c1ccc(Cl)cc1`?
RAM inhibit: 4.2

How did CCCSc1nc(C)cc(=O)[nH]1 do in these assays?
Yeast life ext: -4.2; BB579 growth dn: -20.2; SDO1 yeast rescue: 0.31; RAM inhibit: 1.1

What do the screens show for `O=[N+]([O-])c1cccc(/C=N\N=C2c3ccccc3-c3ccccc32)c1O`?
Yeast life ext: -4.4; BB579 growth dn: 4.0; SDO1 yeast rescue: -1.26; RAM inhibit: 9.9*

What do the screens show for `CC(=O)Nc1cccc(Oc2ncnc3scc(-c4ccc(C(C)C)cc4)c23)c1`?
Yeast life ext: 0.3; BB579 growth dn: 1.2; SDO1 yeast rescue: -1.45; RAM inhibit: 7.6

What do the screens show for `Cc1cc(=O)oc2cc(OCC(=O)OCC(=O)NCCc3ccccc3)ccc12`?
RAM inhibit: 9.2*

How did COc1ccc(C=C(c2nc3ccccc3s2)c2nc3ccccc3s2)cc1O do in these assays?
Yeast life ext: -1.0; BB579 growth dn: -42.6; SDO1 yeast rescue: -1.22; RAM inhibit: 9.2*

Results for Cc1cccc(C(=O)OCC(=O)NCCCc2ccccc2)c1 ?
RAM inhibit: 2.9

Results for c1csc(C(c2nnnn2C2CCCC2)N2CCOCC2)c1 (stereo not drawn) ?
Yeast life ext: -14.2; BB579 growth dn: 1.6; SDO1 yeast rescue: 0.07; RAM inhibit: 0.1

Results for Cc1nonc1C1CCCN1Cc1cn[nH]c1-c1ccc(-c2ccccc2)cc1 (stereo not drawn) ?
RAM inhibit: 0.5

Results for CCOc1ccccc1C(=O)N[C@H](C(=O)Nc1ccc(OC)c(S(=O)(=O)N2CCOCC2)c1)C(C)C ?
RAM inhibit: -0.5

Results for CN(C)c1ccc(/C=N/NC(=O)c2cccc(C(=O)N/N=C/c3ccc(N(C)C)cc3)n2)cc1 ?
RAM inhibit: 9.9*

Results for O=C1c2ccccc2C(=O)C1c1ccc2ccccc2n1 ?
Yeast life ext: -8.2; BB579 growth dn: 53.8*; SDO1 yeast rescue: -0.8; RAM inhibit: 2.2

Results for Cc1ccc(C(=O)Nc2ccccc2C(=O)NCc2ccccc2)cc1 ?
Yeast life ext: -5.2; BB579 growth dn: -9.6; SDO1 yeast rescue: -0.93; RAM inhibit: 8.6*

Results for COc1ccc(NC(=S)N2CCCC2c2ccc(OC)c(OC)c2)cc1 (stereo not drawn) ?
RAM inhibit: 9.9*

Results for Cc1ccc(/C=C2/SC(=S)N(CCC(=O)N3CCN(c4ccccc4)CC3)C2=O)cc1 ?
Yeast life ext: -17.8; BB579 growth dn: -12.4; SDO1 yeast rescue: -0.53; RAM inhibit: 0.3

Results for N/C(Cc1ccccc1)=N\OC(=O)c1cccc2ccccc12 ?
Yeast life ext: -8.5; BB579 growth dn: 83.9*; SDO1 yeast rescue: -1.68; RAM inhibit: 0.0

Results for Clc1ccc2nncn2n1 ?
RAM inhibit: 0.9

How did COc1nsnc1NS(=O)(=O)c1ccc(NC(=S)NC(=O)c2cccnc2)cc1 do in these assays?
RAM inhibit: 7.7

What do the screens show for `CCOC(=O)C(CC)Sc1nc2c(c(=O)[nH]c(=O)n2C)n1C/C=C(/C)Cl` (stereo not drawn)?
Yeast life ext: -8.9; BB579 growth dn: -65.6; SDO1 yeast rescue: -0.92; RAM inhibit: 0.5

Results for CCOc1ccccc1C(=O)N[C@H](C(=O)OCc1cc([N+](=O)[O-])cc2c1OCOC2)C(C)C ?
Yeast life ext: -2.5; BB579 growth dn: -42.2; SDO1 yeast rescue: -0.54; RAM inhibit: 8.8*

How did CCOC(=O)N1CCC(NC(=O)C2CCN(S(=O)(=O)c3ccc4c(c3)oc(=O)n4C)CC2)CC1 do in these assays?
RAM inhibit: 0.9

Results for COC(=O)c1nn(-c2cccc(C)c2)c2nnc(Cc3ccccc3)c(=O)n12 ?
Yeast life ext: 26.4*; BB579 growth dn: -16.0; SDO1 yeast rescue: 0.48; RAM inhibit: 1.0

What do the screens show for `Cc1nn(C(=O)c2ccco2)c(C)c1Sc1ccc(Br)cc1`?
Yeast life ext: -10.2; BB579 growth dn: -39.0; SDO1 yeast rescue: -0.8; RAM inhibit: 8.8*

What do the screens show for `Cc1ccc(C(=O)O/N=C/c2c(N3CCOCC3)n(C)c3ccccc23)cc1`?
Yeast life ext: -8.0; BB579 growth dn: 63.9*; SDO1 yeast rescue: -0.56; RAM inhibit: 1.1

Results for Cc1ccc(-c2noc(CSc3nnc(Cc4ccccc4)n3-c3ccc(Cl)cc3)n2)cc1 ?
Yeast life ext: 6.8; BB579 growth dn: -16.5; SDO1 yeast rescue: -1.37; RAM inhibit: 8.5*

Results for O=C(O)c1nn(-c2ccccc2)nc1-c1nn(-c2ccccc2)nc1C(=O)O ?
Yeast life ext: -21.5; BB579 growth dn: 6.6; SDO1 yeast rescue: -0.02; RAM inhibit: 8.9*

What do the screens show for `C[C@H](NC(=O)c1nc[nH]c1C(=O)NCCCCCNC(=O)OC(C)(C)C)C(=O)OCc1ccccc1`?
RAM inhibit: 1.6

How did CCOC(=O)c1c(NS(=O)(=O)c2ccc(Br)cc2)sc2c1CCC2 do in these assays?
BB579 growth dn: -55.8; SDO1 yeast rescue: -0.82; RAM inhibit: 9.8*

How did CCCCOc1ccc(C(=O)N/C(=C\c2cccc([N+](=O)[O-])c2)C(=O)OC(C)C)cc1 do in these assays?
Yeast life ext: -9.6; BB579 growth dn: -40.8; SDO1 yeast rescue: -0.54; RAM inhibit: 8.8*

How did O=C(O)CCCCn1c(SCC(=O)Nc2ccccc2C(F)(F)F)nc2ccsc2c1=O do in these assays?
Yeast life ext: 12.6; BB579 growth dn: -58.7; SDO1 yeast rescue: 1.08; RAM inhibit: 8.7*
